Data taken from PMC2164977 (The Journal of Cell Biology, 1999).
Non-standard residues stand in square brackets, D forms with d. Residues, ends and D or L forms follow the SMILES beside them. *: point of attachment. Sta = CC(C)C[C@H](N)[C@@H](O)CC(=O)O; Isovaleryl = CC(C)CC(=O)*

What was measured:
[1] = system: degradation activity of chloroplast extract (ATP-dependent, soluble metallopeptidase activity); experiment: Degradation assay with chloroplast extract; format: biochemical; details: for effect on subfragment degradation in chloroplast extract: 30 min incubation, not shown
[2] = target: SPP in chloroplast extract (Pisum sativum, UniProt Q40983); experiment: Conversion of transit peptide to subfragment in chloroplast extract; format: biochemical
In short: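 [35S]methionine-labeled FD transit peptide is made by 3 min cleavage of preFD on immobilized SPP, then frozen, cleared and dialyzed. It is incubated with chloroplast extract (1:1) in 25 mM Hepes-KOH pH 7.5 at 24°C for 30 min with 1,10-phenanthroline at 0.1–10 mM. Percent substrate remaining is quantified by tricine SDS-PAGE.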

[3] = target: T1, stromal processing peptidase (SPP) (Pisum sativum, UniProt Q40983); details: 10 mM NEM in binding assay; data not shown
In short: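 Recombinant biotin-tagged SPP from E. coli extract is captured on streptavidin magnetic beads. It is incubated 5 min at 24°C in 25 mM Hepes-KOH pH 7.5 with dialyzed [35S]methionine-labeled FD transit peptide or subfragment. Beads are washed twice in buffer, then eluted once with NaCl (0–1,000 mM), and the remaining material is released by boiling. Tricine SDS-PAGE, autoradiography and PhosphorImager quantification follow.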

[4] = target: T1, stromal processing peptidase (SPP); experiment: Processing and transit peptide trimming by recombinant SPP; format: biochemical; details: not shown
In short: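 Time courses use reticulocyte-translated [35S]methionine precursors with biotin-tagged recombinant SPP (IPTG-induced E. coli, 30°C) bound to streptavidin magnetic beads. Reactions run in 25 mM Hepes-KOH pH 7.5, 2 mM PMSF, at 24°C, and are stopped by boiling in loading buffer. For preFD and preHSP21, 5 mM 1,10-phenanthroline is added at 2 or 5 min. Products are resolved by tricine SDS-PAGE and autoradiography.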

[5] = system: nonspecific protease activity in rabbit reticulocyte lysate; experiment: Nonspecific protease activity of the reticulocyte lysate; format: biochemical; details: 2 mM PMSF, supernatant of preHSP21 processing reaction, 1 h at 24°C
In short: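 To check lysate protease, [35S]methionine-labeled preHSP21 from reticulocyte lysate is processed 30 min at 24°C by bead-immobilized SPP. The supernatant holding the transit peptide subfragment is removed and incubated 1 h at 24°C, without inhibitor or with 2 mM PMSF. Remaining subfragment is read out.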

Sequence of SPP in chloroplast extract (Q40983 143-1257): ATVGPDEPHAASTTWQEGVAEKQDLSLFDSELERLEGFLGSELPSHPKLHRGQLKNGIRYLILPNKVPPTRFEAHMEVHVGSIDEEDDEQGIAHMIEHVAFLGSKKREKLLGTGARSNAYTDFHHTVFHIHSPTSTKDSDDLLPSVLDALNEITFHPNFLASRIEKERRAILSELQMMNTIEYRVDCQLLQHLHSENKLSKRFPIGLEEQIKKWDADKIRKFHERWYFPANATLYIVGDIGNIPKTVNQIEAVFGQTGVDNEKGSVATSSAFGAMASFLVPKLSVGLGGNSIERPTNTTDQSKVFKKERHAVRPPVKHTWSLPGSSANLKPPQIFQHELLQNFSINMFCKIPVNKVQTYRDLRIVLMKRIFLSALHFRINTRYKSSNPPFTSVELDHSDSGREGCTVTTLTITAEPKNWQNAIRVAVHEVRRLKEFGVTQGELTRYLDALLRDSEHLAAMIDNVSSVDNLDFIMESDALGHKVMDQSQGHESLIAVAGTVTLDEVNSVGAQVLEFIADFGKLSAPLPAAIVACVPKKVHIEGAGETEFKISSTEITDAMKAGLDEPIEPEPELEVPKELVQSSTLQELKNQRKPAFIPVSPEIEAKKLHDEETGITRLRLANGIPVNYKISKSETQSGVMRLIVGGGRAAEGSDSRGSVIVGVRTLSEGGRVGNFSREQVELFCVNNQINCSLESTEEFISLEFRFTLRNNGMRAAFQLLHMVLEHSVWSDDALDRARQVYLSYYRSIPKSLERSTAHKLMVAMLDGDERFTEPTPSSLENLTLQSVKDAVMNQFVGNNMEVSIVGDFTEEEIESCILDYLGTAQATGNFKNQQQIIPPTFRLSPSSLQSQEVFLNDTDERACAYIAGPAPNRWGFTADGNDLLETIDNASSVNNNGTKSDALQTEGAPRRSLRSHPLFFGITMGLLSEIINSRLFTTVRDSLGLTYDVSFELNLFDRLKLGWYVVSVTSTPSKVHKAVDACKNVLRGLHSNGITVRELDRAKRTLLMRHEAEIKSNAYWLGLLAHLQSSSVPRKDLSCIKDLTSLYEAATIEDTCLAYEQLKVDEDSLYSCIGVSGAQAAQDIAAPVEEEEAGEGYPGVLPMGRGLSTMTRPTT
T1 sequence (Q40983 143-1257): as above

**Q.** Which results are given for `c1cnc2c(c1)ccc1cccnc12` [1,10-phenanthroline]?
**A.** FD transit peptide subfragment remaining after 30 min in chloroplast extract ([1]; 1 mM 1,10-phenanthroline, 24°C): 86%; effect on degradation of the subfragment in chloroplast extract ([1]; 5 mM 1,10-phenanthroline, 30 min): inhibited; degradation of FD transit peptide subfragment in chloroplast extract ([1]; 10 mM 1,10-phenanthroline, 30 min, 24°C): no degradation; FD transit peptide left after 30 min in chloroplast extract ([2]; 1 mM 1,10-phenanthroline, 24°C): 16%; FD transit peptide remaining after 30 min in chloroplast extract ([2]; 10 mM 1,10-phenanthroline, 24°C): 80%; sensitivity of SPP relative to the degradation activity ([2]; SPP less sensitive than degradation activity): about tenfold

**Q.** With `CC(C)C[C@H](NC(=O)[C@H]1O[C@@H]1C(=O)O)C(=O)NCCCCN=C(N)N` [E64] as the compound, how does the “effect on subfragment degradation in chloroplast extract” value (“effect on subfragment degradation” below) ([1]; 100 μM inhibitor) read?
**A.** None of these inhibitors significantly decreased

**Q.** With `CCN1C(=O)C=CC1=O` [NEM, N-ethylmaleimide] as the compound, how does the “effect on interaction between SPP and FD transit peptide” value [3] read?
**A.** disrupted the interaction

**Q.** What about the “effect on subfragment degradation” value ([1]; 10 mM inhibitor) of the same compound?
**A.** None of these inhibitors significantly decreased

**Q.** What about the “effect on SPP cleavage of precursors” value [4] of the same compound?
**A.** inhibited

**Q.** With `O=S(=O)(F)Cc1ccccc1` [PMSF] as the compound, how does the “effect on subfragment degradation” value ([1]; 10 mM inhibitor) read?
**A.** None of these inhibitors significantly decreased

**Q.** And the “HSP21 transit peptide subfragment remaining” value [5]?
**A.** ~90%

**Q.** With `CC(C)CC(=O)N[C@H](C(=O)N[C@H](C(=O)N[C@@H](CC(C)C)[C@@H](O)CC(=O)N[C@@H](C)C(=O)N[C@@H](CC(C)C)[C@@H](O)CC(=O)O)C(C)C)C(C)C` [pepstatin] (Isovaleryl-VV[Sta]A[Sta]-OH) as the compound, how does the “effect on subfragment degradation” value ([1]; 100 μM inhibitor) read?
**A.** None of these inhibitors significantly decreased
